Data set [1] relates to SW780 cells. Kind of data set: Cell cycle distribution by flow cytometry. The format is cell-based, human. Conditions: 500 nM, 24-h exposure. A digest of the protocol: (§1)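 Cells grown in standard medium at 37 °C, 5% CO2, then exposed to 500 nM test compound or DMSO for 24 h. Harvested cells were fixed overnight in 70% ethanol at 4 °C and rehydrated in PBS pH 7.4. They were then pelleted, stained with propidium iodide/RNase in the dark at 37 °C for 30 min, and analysed by flow cytometry. Three independent experiments; ANOVA.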

Data set [2] can be described thus: Toxicity in treated xenograft-bearing animals. The format is in vivo, Balb/c immunodeficient nude mice. Conditions: nude mice, 20 mg kg–1 per day i.p. Summed up:
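Male Balb/c nude mice aged 6–8 weeks carried flank trocar implants of ~2 mm3 MGH-U3, SW780 or RT112 tumour fragments. At mean 32 mm3, mice were randomised into groups of eight (untreated control or treated). Dosing was 20 mg kg−1 per day i.p. on days 0–3, plus days 6–9 for MGH-U3. Tumours were measured by caliper.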

The subject of data set [3] is MGH-U3 cells. Kind of data set: Cell cycle distribution by flow cytometry. The format is cell-based, human. Conditions: 500 nM, 24-h exposure. Summed up:
as §1

Data set [4] deals with 97-7 cells. Kind of data set: Cell cycle distribution by flow cytometry. The format is cell-based, human. Conditions: 500 nM, 24-h exposure. Summed up:
as §1

The target of data set [5] is FGFR3 (Homo sapiens, UniProt P22607). The data set can be described thus: FGFR3 phosphorylation in RT112 cells. The format is cell-based. Conditions: 500 nM, 0–24 h. A digest of the protocol: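 RT112 cells were exposed to 500 nM test compound for 0–24 h and lysed in RIPAE buffer, cleared at 12 700 × g, 4 °C. FGFR3 was immunoprecipitated with an extracellular-domain antibody. Blots were probed with anti-phosphotyrosine (4G10), then stripped (Tris pH 7.5/urea, 55 °C, 30 min) and reprobed for FGFR3. Detection was by chemiluminescence.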

In data set [6] the test system is RT112 cells. Kind of data set: Cell cycle distribution by flow cytometry. The format is cell-based, human. Conditions: 500 nM, 24-h exposure. A digest of the protocol:
as §1

Data set [7] deals with RT4 cells. The data set can be described thus: Cell cycle distribution by flow cytometry. The format is cell-based, human. Conditions: 500 nM, 24-h exposure. Summed up: as §1
Data set [8] deals with phospho-ERK in 94-10 cells. The data set can be described thus: FGF2-induced and constitutive ERK phosphorylation in 94-10 cells. The format is cell-based, human. Conditions: 500 nM, pretreated 1 h, FGF2 5 ng ml–1 + heparin 10 μg ml–1, 15 min. Summed up:
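94-10 cells (FGFR1-expressing) were pretreated 1 h with or without 500 nM test compound. They were then stimulated 15 min with heparin (10 μg ml–1) with or without FGF2 (5 ng ml–1). Lysis was in RIPAE buffer (Triton X-100, EDTA, SDS, deoxycholate, glycerol, protease inhibitors in PBS), cleared at 12 700 × g, 4 °C. Protein was measured by BCA, immunoblotted for phospho-ERK, reprobed for tubulin and detected by chemiluminescence.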

FGFR3, sequence (P22607 397-758 limits assumed): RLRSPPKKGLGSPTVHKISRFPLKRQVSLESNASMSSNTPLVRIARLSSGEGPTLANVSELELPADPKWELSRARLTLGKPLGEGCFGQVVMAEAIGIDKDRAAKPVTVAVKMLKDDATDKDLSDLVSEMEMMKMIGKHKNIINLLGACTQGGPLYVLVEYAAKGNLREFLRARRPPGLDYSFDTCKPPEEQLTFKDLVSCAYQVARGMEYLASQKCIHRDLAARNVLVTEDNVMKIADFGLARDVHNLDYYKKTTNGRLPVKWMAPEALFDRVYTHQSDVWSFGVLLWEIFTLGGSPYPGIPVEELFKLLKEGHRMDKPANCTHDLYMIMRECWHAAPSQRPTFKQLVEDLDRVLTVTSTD

In the case of `CCN(CC)CCCCNc1ncc2cc(-c3cc(OC)cc(OC)c3)c(NC(=O)NC(C)(C)C)nc2n1` [PD173074, 1-tert-butyl-3-[6-(3,5-dimethoxy-phenyl)-2-(4-diethylamino-butylamino)-pyrido[2,3-d]pyrimidin-7-yl]-urea], the cell cycle distribution result in data set [1] was “no significant change in cell cycle distribution”; in data set [3] it was “significant increase in the proportion of cells in G1”; in data set [4], “significant increase in the proportion of cells in G1”; in data set [6] it was “significant increase in the proportion of cells in G1”; in data set [7], “significant increase in the proportion of cells in G1”. For the same molecule, in data set [2], the “toxicity in treated animals” value was “No evidence of significant toxicity”. Also, in data set [5], the “FGFR3 phosphorylation, time-course” value was “rapid and sustained inactivation of FGFR3”. Moreover, the “FGF-induced and constitutive ERK phosphorylation” value in data set [8] is “block both FGF-induced and constitutive ERK phosphorylation”.

As to `CN1CCN(c2ccc3nc(-c4c(N)c5c(F)cccc5[nH]c4=O)[nH]c3c2)CC1` [TKI-258], the cell cycle distribution entry is “no significant change in cell cycle distribution” in data set [1]; “significant increase in the proportion of cells in G1” in data set [3]; “significant increase in the proportion of cells in G1” in data set [4]; “significant increase in the proportion of cells in G1” in data set [6]; “significant increase in the proportion of cells in G1” in data set [7].

These data come from paper PMC3039817 (British Journal of Cancer, 2010).
